Experimental data collected from several papers.
Lines come from different studies, so protocols differ.
KCNH2: Voltage-gated inwardly rectifying potassium channel KCNH2 (KCNH2, Homo sapiens, UniProt Q12809)
UGT2B7: UDP-glucuronosyltransferase 2B7 (UGT2B7, Homo sapiens, UniProt P16662)

For `CN1CCN(Cc2ccc(NC(=O)c3cncc(C#Cc4cnc(N)c5ncccc45)c3)cc2C(F)(F)F)CC1`, the IC50 was greater than 30000 nM (KCNH2; ion current, inhibitor).
With `COc1ccc(CCC2CCCC(CCc3ccc(OC)cc3)N2C[C@@H](O)CO)cc1` (stereo in doubt) the IC50 was roughly 70 nM (KCNH2; ion current, inhibitor, patch clamp).
The inhibition of `Clc1ccc2c(C3CCN(CCc4c[nH]c5ccccc45)CC3)c[nH]c2c1` is reported as 99% (KCNH2; ligand displacement, radioligand; 10 µM).
The inhibition of `C=C1CCC2C(C)(CO)C(=O)CCC2(C)C1C=CC1=CCOC1=O` (stereo not drawn) is reported as 90% (UGT2B7; enzyme activity, inhibitor; 100 µM).
With `O=C(O)C(F)(F)C(F)(F)C(F)(F)C(F)(F)C(F)(F)C(F)(F)C(F)(F)F` the Km was 149 µM (Solute carrier organic anion transporter family member 2B1 (SLCO2B1, Homo sapiens, UniProt O94956); transporter uptake, substrate; CHO; 1 min, pH 7.4).
With `CCc1cccc(C(=O)Nc2cc(C)nn2-c2nc(CC)cc(=O)[nH]2)c1` the inhibition was 0% (KCNH2; ligand displacement, radioligand; 10 µM).
The inhibition of `CC(C)N1CCC[C@H]1CNC(=O)c1cn(C2CCCC2)c(=O)c2c1c1ccccc1n2C` is reported as 39% (KCNH2; ligand displacement, radioligand; 10 µM).
With `C=C1CC[C@@H]2[C@](C)(CO)[C@H](O)CC[C@@]2(C)[C@@H]1/C=C/C1=CCOC1=O` the inhibition was 80% (UGT2B7; enzyme activity, inhibitor; 100 µM).
`O=c1ccc2ccccc2o1` has an inhibition of -13.1% (KCNH2; ligand displacement, radioligand; 10 µM, cell membranes).
